Consider 18 compounds from paper PMC2804034 (Journal of medicinal chemistry, 2010).

The test system of data set [1] is Trypanosoma brucei brucei strain 221. In words: Trypanosoma brucei brucei assay. The note with it: for MIC50: Trypanosoma brucei, 48 h, read-out: Tbb MIC50; for trypanocidal activity against T. brucei: up to 100 μM. In kind it is cell-based.
Another data set addresses cruzain (Trypanosoma cruzi, UniProt P25779). In words: Cruzain enzymatic assay in 96-well plate format. In kind it is biochemical. The note with it: secondary assays performed at UCSF. The method, boiled down:
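Recombinant cruzain (4 nM final) in 100 mM sodium acetate pH 5.5, 5 mM DTT, 0.001% Triton X-100, preincubated 5 min at room temperature with test compound in DMSO. Reaction started with Z-Phe-Arg-AMC (10 μM). AMC release was followed as the rate of fluorescence increase (ex 355, em 460 nm). DMSO-only wells served as uninhibited control. IC50 was obtained by curve fitting.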

Data set [2] relates to Y strain T. cruzi trypomastigotes. In words: Trypanosoma cruzi assay in infected J774 macrophages. It counts as cell-based. To be noted: for activity against T. cruzi: 27 days treatment; for effect against the T. cruzi parasite in cell culture: infected macrophages.
The subject of another data set is J774 macrophages. In words: Compound toxicity for host macrophages in the T. cruzi assay. It counts as cell-based. To be noted: 5 μM.

Values after ≈ are worked out from the molar mass of the structure shown.

cruzain, sequence (P25779 123-337 limits assumed): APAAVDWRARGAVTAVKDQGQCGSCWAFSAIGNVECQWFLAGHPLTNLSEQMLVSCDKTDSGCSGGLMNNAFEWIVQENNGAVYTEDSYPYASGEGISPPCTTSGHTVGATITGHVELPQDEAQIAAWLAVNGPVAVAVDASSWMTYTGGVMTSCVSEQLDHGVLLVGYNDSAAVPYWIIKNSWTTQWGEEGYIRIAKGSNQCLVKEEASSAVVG

By MIC50 is commonly meant an inhibitory concentration at the 50% level, which refers to growth in some studies and to a panel of isolates in others. With `CCOc1nc(C#N)nc(N2CCCCC2)n1` [Compound 3], in data set [1], the MIC50 is more than 100 µM and the “trypanocidal activity against T. brucei” value is listed as “no trypanocidal activity”. At cruzain, the “IC50 values (in words)” value is “mid-nanomolar”.
In the case of `N#Cc1nc(N)nc(N(c2ccccc2)c2ccccc2)n1` [Compound 4], in data set [1], the MIC50 is more than 100 µM and the “trypanocidal activity against T. brucei” value is on record as “no trypanocidal activity”. Besides, the “IC50 values (in words)” value on cruzain was “mid-nanomolar”.
Consider `N#Cc1nc(Nc2cccc([N+](=O)[O-])c2)nc(NC2CCCC2)n1` [Compound 20], for which, in data set [1], the MIC50 worked out at 100 µM (≈ 32.5 µg/mL).
Regarding `N#Cc1nc(Nc2cccc(F)c2)nc(NC2CCCC2)n1` [Compound 21], the MIC50 in data set [1] came out at 100 µM (≈ 29.8 µg/mL).
For the compound `N#Cc1nc(Nc2cccc(Cl)c2)nc(NC2CCCC2)n1` [Compound 22], the MIC50 in data set [1] came out at 6 µM (≈ 1.89 µg/mL). In addition, in data set [2] (5 μM), the “activity against T. cruzi” value is “inactive”. For the same compound, in data set [2], the “effect against the T. cruzi parasite in cell culture” value (from here on “effect against the T. cruzi parasite”) is recorded as “no effect”.
Take `N#Cc1nc(Nc2cccc(Br)c2)nc(NC2CCCC2)n1` [Compound 23]: the MIC50 in data set [1] was found to be 6 µM (≈ 2.16 µg/mL). The toxicity against macrophages entry with J774 macrophages is “toxic”. For the same compound, the “effect against the T. cruzi parasite” value in data set [2] is on record as “no effect”.
For `N#Cc1nc(Nc2ccc(F)cc2)nc(NC2CCCC2)n1` [Compound 24], the MIC50 in data set [1] is more than 100 µM.
As to `Cc1cccc(Nc2nc(C#N)nc(NC3CCCC3)n2)c1` [Compound 25], the MIC50 in data set [1] was 25 µM (≈ 7.36 µg/mL). The “activity against T. cruzi” value in data set [2] (5 μM) is “inactive”. Also, the “effect against the T. cruzi parasite” value in data set [2] was “no effect”.
Regarding `N#Cc1nc(Nc2ccc(Br)cc2)nc(NC2CCCC2)n1` [Compound 26], in data set [1], the MIC50 is more than 100 µM.
For the compound `N#Cc1nc(Nc2cccc(-c3ccccc3)c2)nc(NC2CCCC2)n1` [Compound 27], the MIC50 in data set [1] came to 25 µM (≈ 8.91 µg/mL). In addition, the “activity against T. cruzi” value in data set [2] (5 μM) is “inactive”.
For `N#Cc1nc(Nc2cccc(C(F)(F)F)c2)nc(NC2CCCC2)n1` [Compound 28], the MIC50 in data set [1] amounted to 25 µM (≈ 8.71 µg/mL). Moreover, the “activity against T. cruzi” value in data set [2] (5 μM) was “inactive”.
Regarding `N#Cc1nc(Nc2cc(F)cc(F)c2)nc(NC2CCCC2)n1` [Compound 29, 4-(cyclopentylamino)-6-(3,5-difluorophenylamino)-1,3,5-triazine-2-carbonitrile], the MIC50 in data set [1] was 6 µM (≈ 1.9 µg/mL). In the data set with J774 macrophages, the toxicity against macrophages entry is “toxic”.
For the compound `N#Cc1nc(Nc2cc(Cl)cc(Cl)c2)nc(NC2CCCC2)n1` [Compound 30], the MIC50 in data set [1] was found to be 25 µM (≈ 8.73 µg/mL). Besides, in data set [2] (5 μM), the “activity against T. cruzi” value was “inactive”.
For the compound `N#Cc1nc(NCC(F)F)nc(Nc2cc(F)cc(F)c2)n1` [Compound 31], the MIC50 in data set [1] is 6 µM (≈ 1.87 µg/mL).
As to `CCn1cnc2c(Nc3cc(F)cc(F)c3)nc(C#N)nc21` [Compound 32, 6-(3,5-difluorophenylamino)-9-ethyl-9H-purine-2-carbonitrile], in data set [1], the MIC50 came to 25 µM (≈ 7.51 µg/mL). Moreover, the “activity against T. cruzi” value in data set [2] (10 μM) was “inactive”. The “effect against the T. cruzi parasite” value in data set [2] is “no effect”.
For `CCn1cnc2c(Nc3cccc(Cl)c3)nc(C#N)nc21` [Compound 35, 6-(3-chlorophenylamino)-9-ethyl-9H-purine-2-carbonitrile], the MIC50 in data set [1] came out at 25 µM (≈ 7.47 µg/mL). The “activity against T. cruzi” value in data set [2] (10 μM) was “inactive”. Also, the “effect against the T. cruzi parasite” value in data set [2] is recorded as “no effect”.
With `N#Cc1nc(Nc2cccc(Cl)c2)c2ncn(C3CCCC3)c2n1` [Compound 36], in data set [1], the MIC50 came to 100 µM (≈ 33.9 µg/mL). Also, the “activity against T. cruzi” value in data set [2] (10 μM) was “inactive”. In data set [2], the “effect against the T. cruzi parasite” value is “no effect”.
Take `CN1CCN(C(=O)N[C@@H](Cc2ccccc2)C(=O)N[C@H](/C=C/S(=O)(=O)c2ccccc2)CCc2ccccc2)CC1` [Compound K777, reference compound]: in data set [2] (10 μM), the “activity against T. cruzi” value was “cured cell infection”.
